Experimental findings from ChEMBL document CHEMBL4334479, “Trichocadinins B-G: Antimicrobial Cadinane Sesquiterpenes from Trichoderma virens QA-8, an Endophytic Fungus Obtained from the Medicinal Plant Artemisia argyi” (2019) are described below.

Assay type in all cases: functional
One assay has as its system Escherichia coli. The experiment in a line: Antibacterial activity against Escherichia coli EMBLC 1 by microplate XTT assay. In a few lines:
(§1)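 Bacterial strains tested in a microplate assay with chloramphenicol as the positive control. Activity is reported as MIC in μg/mL.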

Another assay has as its system Aeromonas hydrophila. The experiment in a line: Antibacterial activity against Aeromonas hydrophila QDIO 1 by microplate XTT assay. In a few lines: as §1
(In general: Formazan colour is commonly taken as a measure of viable cells.)

The next assay relates to Edwardsiella tarda. The experiment in a line: Antibacterial activity against Edwardsiella tarda QDIO 2 by microplate XTT assay. The gist of the method:
as §1

A further assay deals with Bipolaris sorokiniana. The experiment in a line: Antifungal activity against Bipolaris sorokiniana QDAU 7 by microplate XTT assay. The gist of the method: (§2)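 Plant-pathogenic fungi, provided by Qingdao Agricultural University, were tested in a microplate assay with amphotericin B as the positive control.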
The next assay has as its system Micrococcus luteus. The experiment in a line: Antibacterial activity against Micrococcus luteus QDIO 3 by microplate XTT assay. In a few lines: as §1
Another assay deals with Pseudomonas aeruginosa. The assay can be described thus: Antibacterial activity against Pseudomonas aeruginosa QDIO 4 by microplate XTT assay. In a few lines: as §1
The next assay relates to Alternaria solani. The experiment in a line: Antifungal activity against Alternaria solani QDAU 14 by microplate XTT assay. In a few lines: as §2
The next assay relates to Vibrio anguillarum. The experiment in a line: Antibacterial activity against Vibrio anguillarum QDIO 6 by microplate XTT assay. The gist of the method:
as §1

The next assay relates to Vibrio harveyi. The assay can be described thus: Antibacterial activity against Vibrio harveyi QDIO 7 by microplate XTT assay. In a few lines:
as §1

The next assay concerns Vibrio parahaemolyticus. The experiment in a line: Antibacterial activity against Vibrio parahaemolyticus QDIO 8 by microplate XTT assay. The gist of the method:
as §1

The next assay deals with Vibrio vulnificus. The assay can be described thus: Antibacterial activity against Vibrio vulnificus QDIO 9 by microplate XTT assay. In a few lines: as §1
Assay [1] relates to Ceratobasidium cornigerum. The assay can be described thus: Antifungal activity against Ceratobasidium cornigerum QDAU 8 by microplate XTT assay. The gist of the method:
as §2

Assay [2] relates to Colletotrichum gloeosporioides. The experiment in a line: Antifungal activity against Colletotrichum gloeosporioides Penz-QDAU 9 by microplate XTT assay. In a few lines:
as §2

In the next assay the test system is Fusarium graminearum. The experiment in a line: Antifungal activity against Fusarium graminearum QDAU 10 by microplate XTT assay. In a few lines:
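Plant-pathogenic fungal strain supplied by Qingdao Agricultural University; MIC determined by microplate assay with amphotericin B as positive control.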

The test system of assay [3] is Fusarium oxysporum f. sp. cucumerinum. The assay can be described thus: Antifungal activity against Fusarium oxysporum f.sp.cucumerinum QDAU 16 by microplate XTT assay. The gist of the method:
as §2

Assay [4] relates to Fusarium oxysporum f. sp. momordicae. The experiment in a line: (§3) Antifungal activity against Fusarium oxysporum f.sp.momordicae QDAU 17 by microplate XTT assay. The gist of the method:
as §2

Assay [5] is described as follows: (§4) Antifungal activity against Fusarium oxysporum f.sp. radicis-lycopersici QDAU 5 by microplate XTT assay. In a few lines: as §2
The next assay deals with Fusarium solani. The experiment in a line: Antifungal activity against Fusarium solani QDAU 15 by microplate XTT assay. In a few lines:
as §2

In assay [6] the test system is Colletotrichum gloeosporioides. The experiment in a line: Antifungal activity against Glomerella cingulata QDAU 2 by microplate XTT assay. The gist of the method:
as §2

Another assay relates to Bipolaris maydis. The assay can be described thus: Antifungal activity against Helminthosporium maydis QDAU 18 by microplate XTT assay. The gist of the method:
as §2

The test system of a further assay is Penicillium digitatum. The experiment in a line: Antifungal activity against Penicillium digitatum QDAU 11 by microplate XTT assay. The gist of the method: as §2
Assay [7] concerns Botryosphaeria berengeriana. The assay can be described thus: Antifungal activity against Physalospora pyricola Nose QDAU 12 by microplate XTT assay. In a few lines:
as §2

In the next assay the test system is Cytospora mali. The assay can be described thus: Antifungal activity against Valsa mali QDAU 13 by microplate XTT assay. The gist of the method: as §2
The test system of assay [8] is Fusarium oxysporum f. sp. radicis-lycopersici. Described as §4. The gist of the method:
as §2

Assay [9] can be described thus: as §3. The gist of the method: as §2

Converted amounts (≈) assume the structure as drawn. The source made the active and inactive calls.

Regarding `C=C1CC[C@H](C(C)C)[C@H]2C=C(C(=O)O)C[C@@H](O)[C@H]12`, the MIC result in the assay on Escherichia coli, with Aeromonas hydrophila, with Edwardsiella tarda, in the assay with Bipolaris sorokiniana, in the assay with Micrococcus luteus and in the assay on Pseudomonas aeruginosa was “inactive” each time. Moreover, the MIC result (in the assay on Alternaria solani; in the assay with Vibrio anguillarum; with Vibrio harveyi; with Vibrio parahaemolyticus; with Vibrio vulnificus; in assay [1]) was “inactive” in each case. The MIC result (in assay [2]; with Fusarium graminearum; in assay [4]; in the assay on Fusarium solani; in assay [6]; in the assay on Bipolaris maydis) was “inactive” each time. Besides, the MIC (as a rule, the smallest concentration in the dilution series that meets the test's criterion for growth inhibition) in the assay with Cytospora mali was “inactive”. Besides, the minimum inhibitory concentration (MIC) is 32 µg/mL (≈ 128 µM) in assay [3], 64 µg/mL (≈ 256 µM) in [5], 16 µg/mL (≈ 63.9 µM) in the assay on Penicillium digitatum and 1 µg/mL (≈ 3.99 µM) in assay [7].
Take `O=C(N[C@H](CO)[C@H](O)c1ccc([N+](=O)[O-])cc1)C(Cl)Cl` [CHLORAMPHENICOL]: the minimal inhibitory concentration (MIC) against Escherichia coli came out at 2 µg/mL (≈ 6.19 µM); against Aeromonas hydrophila it was 4 µg/mL (≈ 12.4 µM); against Edwardsiella tarda, 0.5 µg/mL (≈ 1.55 µM); in the assay with Micrococcus luteus, 4 µg/mL (≈ 12.4 µM); in the assay on Pseudomonas aeruginosa, 2 µg/mL (≈ 6.19 µM); against Vibrio anguillarum, 1 µg/mL (≈ 3.09 µM). The MIC amounted to 1 µg/mL (≈ 3.09 µM) in the assay with Vibrio harveyi, 4 µg/mL (≈ 12.4 µM) in the assay with Vibrio parahaemolyticus and 1 µg/mL (≈ 3.09 µM) in the assay with Vibrio vulnificus.
Consider `C=C1CC[C@H](C(C)C)[C@@H]2C=C(C(=O)O)CC[C@H]12`, for which the MIC against Escherichia coli was 8 µg/mL (≈ 34.1 µM); against Aeromonas hydrophila, 8 µg/mL (≈ 34.1 µM); against Micrococcus luteus, 32 µg/mL (≈ 137 µM); in the assay with Pseudomonas aeruginosa it was 4 µg/mL (≈ 17.1 µM); against Vibrio harveyi, 2 µg/mL (≈ 8.53 µM); in the assay on Vibrio parahaemolyticus, 8 µg/mL (≈ 34.1 µM). Besides, the MIC in the assay on Vibrio vulnificus is 64 µg/mL (≈ 273 µM); in [3] it was 16 µg/mL (≈ 68.3 µM); in assay [5], 64 µg/mL (≈ 273 µM); in assay [6], 1 µg/mL (≈ 4.27 µM); in assay [7] it was 8 µg/mL (≈ 34.1 µM); with Cytospora mali, 32 µg/mL (≈ 137 µM). Also, the MIC result (with Edwardsiella tarda; in the assay on Bipolaris sorokiniana; in the assay with Alternaria solani; with Vibrio anguillarum; in assay [1]; in assay [2]) was “inactive” in each case. Further, the MIC result (with Fusarium graminearum; in assay [4]; with Fusarium solani; in the assay on Bipolaris maydis; with Penicillium digitatum) was “inactive” each time.
In the case of `C[C@H](CO)[C@H]1CCc2coc3cc(C(=O)O)cc1c23`, the MIC in the assay with Escherichia coli turned out to be 16 µg/mL (≈ 61.5 µM); against Aeromonas hydrophila, 64 µg/mL (≈ 246 µM); in the assay on Bipolaris sorokiniana, 8 µg/mL (≈ 30.7 µM); in the assay with Pseudomonas aeruginosa it was 8 µg/mL (≈ 30.7 µM); against Alternaria solani it was 32 µg/mL (≈ 123 µM); in the assay on Vibrio harveyi it was 16 µg/mL (≈ 61.5 µM). The MIC was determined as 32 µg/mL (≈ 123 µM) against Vibrio parahaemolyticus; 2 µg/mL (≈ 7.68 µM) in [3]; 32 µg/mL (≈ 123 µM) in the assay on Fusarium solani; 4 µg/mL (≈ 15.4 µM) in assay [6]; 8 µg/mL (≈ 30.7 µM) against Penicillium digitatum; 4 µg/mL (≈ 15.4 µM) in assay [7]. Besides, the MIC entry (in the assay on Edwardsiella tarda; in the assay with Micrococcus luteus; in the assay with Vibrio anguillarum; in the assay with Vibrio vulnificus; in assay [1]; in assay [2]) was “inactive” in each case. The MIC entry (in the assay with Fusarium graminearum; in assay [4]; in [8]; in the assay with Bipolaris maydis; with Cytospora mali) was “inactive” each time.
For `CC(C)[C@H]1CCC(=O)c2cc(O)c(C(=O)O)cc21`, the MIC result with Escherichia coli, in the assay on Aeromonas hydrophila, in the assay on Bipolaris sorokiniana, in the assay with Micrococcus luteus, with Pseudomonas aeruginosa and in the assay with Alternaria solani was “inactive” each time. Further, the MIC entry (with Vibrio harveyi; in the assay with Vibrio parahaemolyticus; in the assay on Vibrio vulnificus; in assay [1]; in assay [2]; in the assay on Fusarium graminearum) was “inactive” throughout. Moreover, the MIC entry (in [4]; in [8]; in the assay with Fusarium solani; in [6]; with Bipolaris maydis; with Penicillium digitatum) was “inactive” each time. Also, in the assay with Cytospora mali, the MIC entry is “inactive”. Moreover, the MIC amounted to 1 µg/mL (≈ 4.03 µM) against Edwardsiella tarda, 2 µg/mL (≈ 8.06 µM) with Vibrio anguillarum, 64 µg/mL (≈ 258 µM) in assay [3] and 4 µg/mL (≈ 16.1 µM) in [7].
Regarding `CC(C)[C@H]1CCc2coc3cc(C(=O)O)cc1c23`, the MIC in the assay on Escherichia coli worked out at 8 µg/mL (≈ 32.7 µM); against Aeromonas hydrophila, 8 µg/mL (≈ 32.7 µM); against Bipolaris sorokiniana, 1 µg/mL (≈ 4.09 µM); against Micrococcus luteus it was 32 µg/mL (≈ 131 µM); against Pseudomonas aeruginosa, 8 µg/mL (≈ 32.7 µM); in the assay on Alternaria solani, 4 µg/mL (≈ 16.4 µM). Besides, the MIC in the assay with Vibrio harveyi amounted to 8 µg/mL (≈ 32.7 µM); against Vibrio parahaemolyticus, 4 µg/mL (≈ 16.4 µM); in the assay with Vibrio vulnificus, 64 µg/mL (≈ 262 µM); in [1], 16 µg/mL (≈ 65.5 µM); in [2] it was 8 µg/mL (≈ 32.7 µM); in the assay with Fusarium graminearum it was 8 µg/mL (≈ 32.7 µM). Further, the MIC is 1 µg/mL (≈ 4.09 µM) in [3]; 2 µg/mL (≈ 8.19 µM) in [9]; 64 µg/mL (≈ 262 µM) in [5]; 4 µg/mL (≈ 16.4 µM) against Fusarium solani; 1 µg/mL (≈ 4.09 µM) in assay [6]; 8 µg/mL (≈ 32.7 µM) with Penicillium digitatum. Also, the MIC in assay [7] was found to be 4 µg/mL (≈ 16.4 µM); in the assay with Cytospora mali, 16 µg/mL (≈ 65.5 µM). Also, the MIC result in the assay on Edwardsiella tarda, in the assay on Vibrio anguillarum and in the assay on Bipolaris maydis was “inactive” in each case.
On to `C[C@@H]1[C@H](O)[C@@H](C)/C=C/C=C/C=C/C=C/C=C/C=C/C=C/[C@H](O[C@@H]2O[C@H](C)[C@@H](O)[C@H](N)[C@@H]2O)C[C@@H]2O[C@](O)(C[C@@H](O)C[C@@H](O)[C@H](O)CC[C@@H](O)C[C@@H](O)CC(=O)O[C@H]1C)C[C@H](O)[C@H]2C(=O)O` [AMPHOTERICIN B], for which the MIC with Bipolaris sorokiniana was found to be 0.5 µg/mL (≈ 0.541 µM); in the assay with Alternaria solani, 2 µg/mL (≈ 2.16 µM); in [1], 8 µg/mL (≈ 8.66 µM); in assay [2] it was 0.5 µg/mL (≈ 0.541 µM); against Fusarium graminearum it was 2 µg/mL (≈ 2.16 µM); in assay [3], 0.5 µg/mL (≈ 0.541 µM). In addition, the MIC in [9] is 1 µg/mL (≈ 1.08 µM); in [5] it was 2 µg/mL (≈ 2.16 µM); against Fusarium solani it was 4 µg/mL (≈ 4.33 µM); in assay [6], 0.5 µg/mL (≈ 0.541 µM); with Bipolaris maydis it was 2 µg/mL (≈ 2.16 µM); in the assay on Penicillium digitatum, 2 µg/mL (≈ 2.16 µM). The MIC amounted to 2 µg/mL (≈ 2.16 µM) in [7] and 8 µg/mL (≈ 8.66 µM) in the assay on Cytospora mali.
Regarding `CC(C)[C@H]1CC[C@@H](C)[C@]2(O)CCC(C(=O)O)=C[C@H]12`, the MIC result with Escherichia coli, in the assay with Aeromonas hydrophila, with Edwardsiella tarda, in the assay with Bipolaris sorokiniana, in the assay on Micrococcus luteus and with Pseudomonas aeruginosa was “inactive” in each case. For the same compound, the MIC entry (with Alternaria solani; in the assay with Vibrio anguillarum; in the assay with Vibrio harveyi; in the assay with Vibrio parahaemolyticus; with Vibrio vulnificus; in assay [1]) was “inactive” throughout. For the same compound, the MIC entry (in assay [2]; in the assay on Fusarium graminearum; in [4]; in assay [8]; in the assay with Fusarium solani; in assay [6]) was “inactive” each time. For the same compound, the MIC entry (in the assay with Penicillium digitatum; in assay [7]; in the assay with Cytospora mali) was “inactive” each time. Besides, the MIC in assay [3] was 32 µg/mL (≈ 127 µM); in the assay on Bipolaris maydis it was 16 µg/mL (≈ 63.4 µM).
